Test results taken from ChEMBL document CHEMBL1122329, “Synthesis and antianxiety activity of (omega-piperazinylalkoxy)indan derivatives” (J Med Chem, 1983).

Legend:
[1] = tested on: Mus musculus; test: Anti-morphine activity against morphine-induced Straub''s tail reaction in mice expressed as % inhibition at 25 mg/kg peroral administration; type: functional; conditions: route oral
Outline: (§1)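 Six mice per group received test compounds orally 1 h before morphine (20 mg/kg ip). Straub's tail reaction was scored as the index of morphine's CNS stimulant action.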

[2] = tested on: Mus musculus; test: Anti-fighting potency against foot shock induced fighting behavior in mice expressed as % inhibition at 25 mg/kg peroral administration; type: functional; conditions: route oral
[3] = tested on: Mus musculus; test: Anti-morphine activity against the morphine-induced Straub's tail reaction in mice on peroral administration; type: functional; conditions: po
Outline: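 Mice, six per group, dosed orally with test compound 1 h before morphine (20 mg/kg ip); Straub's tail reaction scored as index of morphine CNS stimulation.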

[4] = tested on: Mus musculus; test: Antifighting potency against the foot shock induced fighting behavior in mice on peroral administration; type: functional; conditions: po
[5] = tested on: Rattus norvegicus; test: Evaluated for neuroleptic-like property using open-field test in rats(increase in ambulation at 3 to 20 mg/kg on peroral administration; value may range from 7.3 to 13.9; type: functional; conditions: dose mg/kg 3-20, route oral
[6] = Ratio of muscle relaxant action to antifighting effect; type: functional
Outline: (§2)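 Muscle relaxation was measured by traction test in mice (eight per group), 1 h after oral dosing. Forepaws were placed on a horizontal wire bar 30 cm high. Failure to bring the hind feet onto the wire within 5 s counted as relaxation. This action was set in ratio with the antifighting effect.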

[7] = Toxicity on peroral administration to mice; type: organism-based; conditions: mouse, in vivo, po
Outline: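 Oral dosing to mice, eight per group; LD50 calculated by Litchfield-Wilcoxon method.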

[8] = tested on: Rattus norvegicus; test: Evaluated for neuroleptic-like property using anti-methamphetamine test in rats on peroral administration; type: functional; conditions: po
Outline: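 Groups of six rats were dosed orally, then given methamphetamine 5 mg/kg ip 1 h later. Stereotypy was scored 0–4: sleep/eyes closed 0, motionless/eyes open 1, moving around cage 2, sniffing 3, continuous licking or gnawing 4. ED50 was the dose halving mean score versus controls, with 95% confidence limits.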

[9] = tested on: Mus musculus; test: Cataleptogenic action in mice on peroral administration; type: functional; conditions: po
Outline: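 Six mice per group were dosed orally 1 h before testing. Forepaws were placed on a horizontal steel bar to force an abnormal posture. Holding the posture over 30 s counted as catalepsy. ED50 was the dose giving catalepsy in 50% of animals, with 95% confidence limits.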

[10] = tested on: Mus musculus; test: Evaluated for hypothermic activity in mice at 30 mg/kgo n peroral administration; type: functional; conditions: dose 30 mg/kg; route oral
Outline: (§3)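 Six mice per group were dosed orally 1 h before testing. Rectal temperature was read with an electronic thermometer. Results are given as degrees of hypothermia (Δt °C) versus an untreated group.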

[11] = tested on: Mus musculus; test: Evaluated for muscle-relaxant action in mice on peroral administration; type: functional; conditions: po
Outline: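 Traction test: mice, eight per group, dosed orally; 1 h later forepaws placed on horizontal wire bar 30 cm high; failure to bring hind feet onto wire within 5 s counted as muscle relaxation.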

[12] = tested on: Mus musculus; test: Evaluated for hypothermic activity in mice at 30 mg/kg on peroral administration; type: functional; conditions: route oral; outline: as §3
[13] = tested on: Mus musculus; test: Anti-morphine activity against the morphine-induced Straub''s tail reaction in mice expressed as % inhibition at 25 mg/kg peroral administration; type: functional; conditions: route oral; outline: as §1
[14] = Ratio of the muscle relaxant action to antifighting effect; type: functional; outline: as §2
[15] = tested on: Rattus norvegicus; test: Evaluated for neuroleptic-like property using open-field test in rats(increase in ambulation at 3 to 20 mg/kg) on peroral administration; value may range from 8.4 to 17.0; type: functional; conditions: dose mg/kg 3-20, route oral

SMILES	inhibition in vivo at 25 mg/kg [1]	inhibition in vivo at 25 mg/kg [2]	further results
O=[N+]([O-])c1ccc(N2CCN(CCCCOc3ccc4c(c3)CCC4)CC2)cc1	22%	0%	
c1ccc(N2CCN(CCCOc3cccc4c3CCC4)CC2)cc1	33%	0%	
Clc1cc(Cl)cc(N2CCN(CCCCOc3ccc4c(c3)CCC4)CC2)c1	0%	0%	
Clc1ccc(N2CCN(CCCOc3ccc4c(c3)CCC4)CC2)cc1	58%	43%	
Cl.Cl.FC(F)(F)c1cccc(N2CCN(CCCCOc3ccc4c(c3)CCC4)CC2)c1	100%	8%	ED50 [3]: 12.5 mg/kg
COc1cc2c(cc1OCCCN1CCN(c3ccc(F)cc3)CC1)CCC2	100%	100%	
Fc1cc2c(cc1OCCCN1CCN(c3cccc(Cl)c3)CC1)CCC2	92%	92%	
Clc1cccc(N2CCN(CCCCOc3ccc4c(c3)CCC4)CC2)c1	0%	37%	
Cl.Cl.O=[N+]([O-])c1ccccc1N1CCN(CCCCOc2ccc3c(c2)CCC3)CC1	54%	42%	ED50 [3]: 23 mg/kg; ED50 [4]: 25.8 mg/kg
COc1ccc(N2CCN(CCCCOc3ccc4c(c3)CCC4)CC2)cc1	14%	17%	
COc1ccc(N2CCN(CCCOc3ccc4c(c3)CCC4)CC2)cc1	37%	60%	
Cl.Cl.Fc1cc2c(cc1OCCCN1CCN(c3ccccc3)CC1)CCC2	89%	100%	ED50 [5]: 9.3 mg/kg; Ratio [6]: 5; LD50 [7]: > 2000 mg/kg; ED50 [8]: > 100 mg/kg; ED50 [9]: > 100 mg/kg; Delta t [10]: -2.9 °C
c1ccc(N2CCN(CCCCOc3ccc4c(c3)CCC4)CC2)cc1	50%	75%	
Fc1ccc(N2CCN(CCCOc3cccc4c3CCC4)CC2)cc1	25%	5%	
CNC1=Nc2ccc(Cl)cc2C(c2ccccc2)=[N+]([O-])C1 [CHLORDIAZEPOXIDE]			LD50 [7]: 700 mg/kg; ED50 [8]: > 30 mg/kg; ED50 [11]: 8 mg/kg; ED50 [9]: > 30 mg/kg; Delta t [12]: 0.2
Fc1ccc(N2CCN(CCCCCOc3ccc4c(c3)CCC4)CC2)cc1	71%	58%	
Fc1ccc(N2CCN(CCCOc3cc4c(cc3F)CCC4)CC2)cc1	97%	100%	
O=[N+]([O-])c1cc2c(cc1OCCCN1CCN(c3ccccc3)CC1)CCC2	24%	67%	
Oc1cc2c(cc1OCCCN1CCN(c3cccc(Cl)c3)CC1)CCC2	29%	0%	
Cl.Cl.Fc1ccc(N2CCN(CCCCOc3cc4c(cc3F)CCC4)CC2)cc1	90%	83%	ED50 [3]: 10.2 mg/kg; ED50 [4]: 14.4 mg/kg
Fc1ccc(N2CCN(CCOc3ccc4c(c3)CCC4)CC2)cc1	0%	40%	
O=[N+]([O-])c1cc2c(cc1OCCCN1CCN(c3ccc(F)cc3)CC1)CCC2	28%	58%	
Oc1cc2c(cc1OCCCN1CCN(c3ccccc3)CC1)CCC2	0%	17%	
Cl.Cl.Cl.Clc1cc2c(cc1OCCCN1CCN(c3ccccc3)CC1)CCC2	82%	58%	ED50 [3]: 22 mg/kg; ED50 [4]: 21 mg/kg
CN1C(=O)CN=C(c2ccccc2)c2cc(Cl)ccc21 [DIAZEPAM]			ED50 [8]: > 30 mg/kg; ED50 [3]: 1.2 mg/kg; ED50 [4]: 1.6 mg/kg; ED50 [11]: 4.8 mg/kg; ED50 [9]: > 30 mg/kg; Delta t [12]: -0.1
O=[N+]([O-])c1ccccc1N1CCN(CCCOc2ccc3c(c2)CCC3)CC1	43%	8%	
Fc1cc2c(cc1OCCCCN1CCN(c3ccccc3)CC1)CCC2	79%	33%	

SMILES	inhibition in vivo at 25 mg/kg [1]	inhibition in vivo at 25 mg/kg [2]	further results
Clc1ccccc1N1CCN(CCCOc2ccc3c(c2)CCC3)CC1	42%	40%	
Oc1cc2c(cc1OCCCN1CCN(c3ccc(F)cc3)CC1)CCC2	0%	25%	
COc1ccccc1N1CCN(CCCOc2ccc3c(c2)CCC3)CC1	19%	0%	
Clc1cc(Cl)cc(N2CCN(CCCOc3ccc4c(c3)CCC4)CC2)c1	0%	0%	
c1ccc(N2CCN(CCCCCOc3ccc4c(c3)CCC4)CC2)cc1	25%	27%	
Fc1cccc(N2CCN(CCCCOc3ccc4c(c3)CCC4)CC2)c1	17%	15%	
Cl.Cl.Cl.Clc1ccccc1N1CCN(CCCCOc2ccc3c(c2)CCC3)CC1	42%	85%	ED50 [3]: 30 mg/kg; ED50 [4]: 14.5 mg/kg
c1ccc(N2CCN(CCOc3ccc4c(c3)CCC4)CC2)cc1	17%	0%	
CC(=O)c1ccc(N2CCN(CCCOc3ccc4c(c3)CCC4)CC2)cc1	0%	13%	
COc1ccccc1N1CCN(CCCCOc2ccc3c(c2)CCC3)CC1	42%	33%	
Fc1ccc(N2CCN(CCCCOc3ccc4c(c3)CCC4)CC2)cc1	100%	70%	
Clc1ccc(N2CCN(CCCCOc3ccc4c(c3)CCC4)CC2)cc1	33%	31%	
Clc1cccc(N2CCN(CCCOc3ccc4c(c3)CCC4)CC2)c1	83%	83%	
Fc1cc2c(cc1OCCCN1CCN(c3cccc(C(F)(F)F)c3)CC1)CCC2	20%	0%	
Cl.Cl.Cl.Fc1ccc(N2CCN(CCCOc3cc4c(cc3Cl)CCC4)CC2)cc1	100%	83%	ED50 [3]: 11.5 mg/kg; ED50 [4]: 14.3 mg/kg
O=[N+]([O-])c1ccc(N2CCN(CCCOc3ccc4c(c3)CCC4)CC2)cc1	26%	0%	
Fc1cccc(N2CCN(CCCOc3ccc4c(c3)CCC4)CC2)c1	42%	19%	
CCC1CCc2ccc(OCCCN3CCN(c4ccc(F)cc4)CC3)cc21 (stereo not given)	44%	67%	
Cl.Cl.c1ccc(N2CCN(CCCOc3ccc4c(c3)CCC4)CC2)cc1		85%	LD50 [7]: > 1500 mg/kg; inhibition in vivo at 25 mg/kg [13]: 89%; Ratio [14]: 2.18; ED50 [8]: > 100 mg/kg; ED50 [15]: 11.7 mg/kg; ED50 [9]: > 100 mg/kg; Delta t [12]: -2.3 °C
Fc1ccc(N2CCN(CCCOc3ccc4c(c3)C(c3ccccc3)CC4)CC2)cc1 (stereo not given)	32%	17%	
FC(F)(F)c1cccc(N2CCN(CCCOc3ccc4c(c3)CCC4)CC2)c1	73%	0%	
COc1cc2c(cc1OCCCN1CCN(c3ccccc3)CC1)CCC2	65%	50%	
c1ccc(C2CCc3ccc(OCCCN4CCN(c5ccccc5)CC4)cc32)cc1 (stereo not given)	34%	0%	
COc1cc2c(cc1OCCCN1CCN(c3cccc(Cl)c3)CC1)CCC2.Cl.Cl.Cl	98%	67%	ED50 [3]: 11.3 mg/kg; ED50 [4]: 15.9 mg/kg
Clc1ccc(N2CCN(CCCOc3cc4c(cc3Cl)CCC4)CC2)cc1	36%	33%	
Cc1cc2c(cc1OCCCN1CCN(c3ccc(F)cc3)CC1)CCC2	31%	50%	
FC(F)(F)c1cccc(N2CCN(CCCCCOc3ccc4c(c3)CCC4)CC2)c1	66%	33%	
